Experimental data from ChEMBL document CHEMBL3120069, “Chemical genetics-based discovery of indole derivatives as HCV NS5B polymerase inhibitors” (Eur J Med Chem, 2014).

What was measured:
[1] = Selectivity index, ratio of CC50 for human Huh7.5 cells to EC50 for Hepatitis C virus JFH-1 J6 genotype 2a infected in human Huh7.5 cells; type: toxicity, cell-based, Huh-7; conditions: read-out: Ratio CC50/EC50
[2] = Cytotoxicity against human Huh7.5 cells assessed as cell viability after 72 hrs by MTT assay; type: cell-based, Huh-7
Hepatitis C virus [3] = test: Antiviral activity against Hepatitis C virus JFH-1 J6 genotype 2a infected in human Huh7.5 cells assessed as inhibition of viral RNA replication after 72 hrs by luciferase reporter gene assay; type: functional, organism-based, Hepacivirus hominis; conditions: subtype 2a JFH1 J6, Huh-7, 72 h
[4] = Ratio of cytotoxicity against human Huh7.5 cells assessed as cell viability to antiviral activity against Hepatitis C virus JFH-1 J6 genotype 2a infected in human Huh7.5 cells assessed as inhibition of viral RNA replication; type: toxicity, cell-based, Huh-7
[5] = Cytotoxicity against human Huh7.5 cells assessed as cell viability at 10 uM after 72 hrs by MTT assay relative to control; type: cell-based, Huh-7; conditions: read-out: Activity
Outline: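 Rluc-J6/JFH1 RNA-transfected Huh7.5 cells screened at a single 10 µM for 72 h alongside DMSO, with clemizole as positive control. Renilla luciferase gave replication level and parallel MTT gave viability, each as percent of DMSO; ratio of viability to replication reported.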

Hepatitis C virus [6] = test: Antiviral activity against Hepatitis C virus JFH-1 J6 genotype 2a infected in human Huh7.5 cells assessed as viral RNA replication at 10 uM after 72 hrs by luciferase reporter gene assay relative to control; conditions: subtype 2a JFH1 J6, Huh-7, 72 h

| Structure (SMILES) | EC50 (Hepatitis C virus [3]) | selectivity ratio [1] | CC50 at 72 h [2] | selectivity ratio [4] | viability at 72 h, 10 µM [5] | Activity at 10 µM (Hepatitis C virus [6]) |
| --- | --- | --- | --- | --- | --- | --- |
| C/C(=C\c1c[nH]c2ccccc12)C(N)=O | > 10 µM | – | > 10 µM | – | – | – |
| COc1ccc(CNC(=O)/C=C/c2c[nH]c3ccccc23)cc1OC | 12.9 µM | 6.9 | 89.5 µM | 2.6 | 92.2% | 35.1% |
| CC(C)(C)c1ccc(NC(=O)/C=C/c2c[nH]c3ccccc23)cc1 | 1.9 µM | 5.2 | 10.1 µM | 28.6 | 60.1% | 2.1% |
| CCN(CC)C(=O)/C=C/c1c[nH]c2ccccc12 | 62.7 µM | 1.6 | 98.7 µM | 1.3 | 93.8% | 72% |
| C/C(=C\c1c[nH]c2ccccc12)C(=O)O | > 10 µM | – | > 100 µM | – | – | – |
| CNC(=O)/C(C)=C/c1c[nH]c2ccccc12 | > 10 µM | – | > 10 µM | – | – | – |
| C/C(=C\c1c[nH]c2ccccc12)C(=O)NCCN(C)C | 64.2 µM | > 1.6 | > 100 µM | – | – | – |
| Clc1ccc(Cn2c(CN3CCCC3)nc3ccccc32)cc1 [CLEMIZOLE] | 8 µM | 4.9 | 39.4 µM | 4.3 | 102% | 23.4% |
| C/C(=C\c1c[nH]c2ccccc12)C(=O)NCc1ccco1 | 11.3 µM | 3.5 | 39.1 µM | – | – | – |
| CC(C)NC(=O)/C=C/c1c[nH]c2ccccc12 | 93.8 µM | > 1.1 | > 100 µM | 1.5 | 106% | 69% |
| C/C(=C\c1c[nH]c2ccccc12)C(=O)NCCCn1ccnc1 | 33.7 µM | > 3 | > 100 µM | – | – | – |
| O=C(/C=C/c1c[nH]c2ccccc12)N1CCN(Cc2ccc(C(F)(F)F)cc2)CC1 | 15.6 µM | 1.8 | 27.9 µM | 2.5 | 81.7% | 32.4% |
| CCOC(=O)/C(C)=C/c1c[nH]c2ccccc12 | 22.2 µM | 1.1 | 25.3 µM | – | – | – |
| CC(C)(C)c1ccc(NC(=O)CCc2c[nH]c3ccccc23)cc1 | 6.1 µM | 2.3 | 13.6 µM | – | – | – |

Second part, led by results:

| EC50 (Hepatitis C virus [3]) | Structure (SMILES) | selectivity ratio [1] | CC50 at 72 h [2] | selectivity ratio [4] | viability at 72 h, 10 µM [5] | Activity at 10 µM (Hepatitis C virus [6]) |
| --- | --- | --- | --- | --- | --- | --- |
| 17.6 µM | COc1cccc2[nH]cc(/C=C(\C)C(=O)Nc3ccc(C(C)(C)C)cc3)c12 | 1.9 | 34.1 µM | – | – | – |
| 6.7 µM | C/C(=C\c1c[nH]c2ccc(C)cc12)C(=O)Nc1ccc(C(C)(C)C)cc1 | 4.2 | 28.1 µM | – | – | – |
| 2.2 µM | C/C(=C\c1c[nH]c2ccccc12)C(=O)Nc1ccc(C(C)(C)C)cc1 | 7.9 | 17.3 µM | – | – | – |
| 3 µM | COc1ccc2[nH]cc(/C=C(\C)C(=O)Nc3ccc(C(C)(C)C)cc3)c2c1 | 5.5 | 16.4 µM | – | – | – |
| 13 µM | C/C(=C\c1c[nH]c2cc(Br)ccc12)C(=O)Nc1ccc(C(C)(C)C)cc1 | 5.3 | 68.8 µM | – | – | – |
| 43.6 µM | C/C(=C\c1c[nH]c2ccccc12)C(=O)Nc1ccc(C(F)(F)F)cc1 | 2.2 | 94.9 µM | – | – | – |
| 6.2 µM | C/C(=C\c1c[nH]c2ccc([N+](=O)[O-])cc12)C(=O)Nc1ccc(C(C)(C)C)cc1 | 3.7 | 23.1 µM | – | – | – |
| > 100 µM | C/C(=C\c1c[nH]c2ccc(C#N)cc12)C(=O)Nc1ccc(C)cc1 | – | > 100 µM | – | – | – |
| 1.5 µM | C/C(=C\c1c[nH]c2cc(C(C)C)ccc12)C(=O)Nc1ccc(C(C)(C)C)cc1 | 17 | 24.8 µM | – | – | – |
| 37.7 µM | C/C(=C\c1c[nH]c2ccc(C#N)cc12)C(=O)Nc1ccc(C(C)C)cc1 | 3.6 | 137 µM | – | – | – |
| 8.8 µM | COc1ccc2c(/C=C(\C)C(=O)Nc3ccc(C(C)(C)C)cc3)c[nH]c2c1 | 3.5 | 30.7 µM | – | – | – |
| 4.5 µM | C/C(=C\c1c[nH]c2cc(C)ccc12)C(=O)Nc1ccc(C(C)(C)C)cc1 | 5.7 | 25.6 µM | – | – | – |
